Source: PubChem
SIRT5 block – blocks human SIRT5 desuccinylation of peptide; Q9NXA8; 1.1% of 330,000 active; Purified SirT5, succinyl-peptide AMC, trypsin-coupled fluorescence; inhibition, % at 15 µM; in the data active = inhibition above about 15%
Target sequence (Q9NXA8 whole entry, looked up): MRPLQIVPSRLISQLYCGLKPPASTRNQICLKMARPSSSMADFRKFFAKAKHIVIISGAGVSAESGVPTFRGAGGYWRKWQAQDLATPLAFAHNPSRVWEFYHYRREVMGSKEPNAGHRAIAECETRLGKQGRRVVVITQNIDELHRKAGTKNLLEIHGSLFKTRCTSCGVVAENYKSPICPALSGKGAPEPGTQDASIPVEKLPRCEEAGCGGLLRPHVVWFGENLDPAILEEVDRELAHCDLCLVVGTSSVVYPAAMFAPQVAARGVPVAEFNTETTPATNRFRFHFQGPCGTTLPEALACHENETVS
C2C12 statin – suppressors of simvastatin-induced myotoxicity in C2C12 myotubes | ATP luminescence, 48 h; scaled: DMSO 0, geranylgeraniol control 100 | rescue of ATP level, % at 7.49 µM | 0.78% of 330,000 active | AID 602340;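 active = mean ATP rescue above about 67%, or every replicate alone reaching that limit, limit read from the data, passing the limit was not always enough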;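 also: myotubes were challenged with 10 µM simvastatin during compound exposure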
S100A4 inh HTS – S100A4-myosin IIA interaction inhibition | AID 652163 | inhibition, % at 10.7 µM | 0.14% of 360,000 active | S100A4/TAMRA-MyoIIA peptide fluorescence polarization;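 active = mean inhibition of at least 70% across replicates, with every replicate also reaching that level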
Target sequence (P26447 whole entry, looked up): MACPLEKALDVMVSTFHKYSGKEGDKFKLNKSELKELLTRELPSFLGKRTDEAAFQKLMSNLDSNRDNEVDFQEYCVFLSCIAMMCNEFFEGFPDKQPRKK
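Test system – S100A4 monomer (human) · Compound – single-point compound testing · Schedule – 5 min incubation before reading · Probe or stimulus – TAMRA-labelled myosin IIA heavy-chain peptide probe, 5 nM · Benchmarks – neutral control DMSO, positive control TFP · Medium – Calcium-containing HEPES buffer, pH 7.2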
Cneo AK release – Cryptococcus neoformans lysis via adenylate kinase release; AID 651654; C. neoformans lysis, adenylate kinase release luminescence, 4 h; normalised: neutral wells 0, clomiphene wells 100; 0.2% of 360,000 active; lysis activity, % at 15 µM;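 active = mean lysis activity across replicates of at least 80%, whatever share of replicates individually reach that level; inactive = mean lysis activity below 80%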
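Material: C. neoformans cells; Schedule: 4 h static compound exposure, 37 °C, read 1 h post-reagent; Measured by: adenylate kinase release luminescence; Read-out: signal increase indicating cell lysis; Controls: Clomiphene as positive lysis control.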
PGC1a acetyl inh – PGC1a acetylation modulation, inhibitor mode; AID 651687; 0.17% of 350,000 active; U2OS PGC1a acetylation, AlphaScreen anti-acetyl-lysine; with virally co-expressed GCN5 acetyltransferase; inhibition, % at 15.6 µM;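 active = every replicate shows inhibition of at least 40%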
Ecoli rRNA inh – selective bacterial rRNA inhibition in E. coli; E. coli WT GFP vs humanized-ribosome RFP mutants, fluorescence, 24 h; stronger effect = lower value; DMSO median 0, no signal -100; GFP signal change (wild-type ribosome), % (concentration not given with the values); 1.6% of 350,000 active; AID 720706;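 active = significant combined selectivity score with lowered wild-type GFP, culture density cut under 30%, mutant RFP and density less affected; inactive = any of these conditions unmet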
Large screens that a line does not name were inactive; ! = not active in a repeat. Compounds with a hit are over-represented: about 3% of the library has one in this group of screens.

c1ccc(CCCNc2ncnc3nc[nH]c23)cc1	SIRT5 block 18
Cc1noc(NS(=O)(=O)c2ccc(NC(=O)c3cc(S(=O)(=O)N(C)c4ccccc4)ccc3Cl)cc2)c1C	none
O=C(NCc1ccccc1)c1ncn(Cc2ccccc2)c1C(=O)NCc1ccccc1	none (no result: SIRT5 block, PGC1a acetyl inh)
CO[C@H]1CN(C)C(=O)c2ccc(NC(=O)C3CCC3)cc2OC[C@H](C)N(C(=O)CN(C)C)C[C@@H]1C	none (no result: C2C12 statin, Cneo AK release)
O=C(C=Cc1ccccc1Cl)c1ccccc1	none
CCC(=O)N1[C@H](CO)[C@@H](c2ccccc2)C12CN(C(=O)CN1CCOCC1)C2	none (no result: SIRT5 block, C2C12 statin, S100A4 inh HTS, Cneo AK release, PGC1a acetyl inh)
COCC#Cc1ccc2c(c1)O[C@@H](CN(C)Cc1ccccc1F)[C@H](C)CN([C@H](C)CO)S2(=O)=O	none
Cc1cc(Br)c(NC(=O)COC(=O)CC2CC3CCC2C3)c(Br)c1 (stereo not drawn)	SIRT5 block 18.8
CC(=O)c1cccc(S(=O)(=O)NCC(C)(C)N2CCOCC2)c1	SIRT5 block 16
O=C(/C=C/c1ccco1)Nc1scc(-c2ccccc2)c1C(=O)O	Ecoli rRNA inh -34 (no result: C2C12 statin)
COc1ccc(NC(=O)N(C)C[C@@H]2Oc3c(NC(=O)C4CC4)cccc3C(=O)N([C@@H](C)CO)C[C@H]2C)cc1	none
CCC(=O)Nc1ccc2c(c1)OC[C@@H](C)N(Cc1ccccc1F)C[C@@H](C)[C@@H](OC)CN(C)C2=O	SIRT5 block 30! (no result: PGC1a acetyl inh)
CC(C)Cn1c(SCC(=O)N2CCN(S(=O)(=O)c3ccccc3)CC2)nc2ccccc21	Ecoli rRNA inh -32 (no result: SIRT5 block)
Cc1ccc(S(=O)(=O)N(C)C[C@H]2Oc3ncc(-c4ccncc4)cc3C(=O)N([C@@H](C)CO)C[C@@H]2C)cc1	SIRT5 block 32
CN(C)C(=O)c1cccc(-c2ccc([C@H]3[C@H](CO)N4CCCCN(S(C)(=O)=O)C[C@@H]34)cc2)c1	none
CCCNC(=O)Nc1ccc2c(c1)OC[C@@H](C)N(C(=O)C1CCOCC1)C[C@H](C)[C@H](OC)CN(C)C2=O	none (no result: C2C12 statin, Cneo AK release)
C[C@@]12CCC3[C@@](CCC4[C@@]3(C)CCC[C@@]4(C)C(=O)O)(CC1=O)C2 (stereo partly drawn)	none (no result: PGC1a acetyl inh)
C[C@@H]1CCCCO[C@H](CN(C)S(=O)(=O)c2ccc(F)cc2)[C@H](C)CN([C@H](C)CO)C(=O)c2cc(NS(=O)(=O)c3ccc(Cl)cc3)ccc2O1	none (no result: C2C12 statin)
C[C@H]1CN([C@@H](C)CO)C(=O)Cc2cc(NC(=O)Cc3ccccc3)ccc2O[C@@H]1CN(C)Cc1ccc(C(=O)Nc2ccccc2N)cc1	none (no result: C2C12 statin, Cneo AK release)
CC(C)c1c(C(=O)N/N=C/c2cccc3ccccc23)nnn1-c1nonc1N	none
CN1C(=O)c2cc(NC(=O)Nc3cccc(Cl)c3)ccc2OC[C@H]2O[C@H](CC(=O)NCCc3ccncc3)CC[C@@H]21	none
C[C@@H]1CN([C@@H](C)CO)C(=O)Cc2cc(N(C)C)ccc2O[C@@H]1CN(C)C(=O)Nc1ccc2c(c1)OCO2	none
COc1cccc(NC(=O)N(C)C[C@@H]2Oc3ncc(C#Cc4cccnc4)cc3C(=O)N([C@@H](C)CO)C[C@@H]2C)c1	none
O=C1CCC[C@@H]2Cc3nc4cc5c(cc4cc3[C@@H]3CCN1[C@H]23)OCO5	C2C12 statin 80
CC(=O)Nc1cccc(-c2csc(NCc3ccccc3)n2)c1	Ecoli rRNA inh -30 (no result: C2C12 statin, Cneo AK release, PGC1a acetyl inh)
COc1ccc(NC(=O)N(C)C[C@H]2Oc3ccc(NC(=O)CCCCCC(=O)Nc4ccccc4N)cc3CC(=O)N([C@H](C)CO)C[C@H]2C)cc1	none
CCc1ccc2c(CN3CCC(C(=O)OC)CC3)cc(=O)oc2c1	C2C12 statin inconclusive, Ecoli rRNA inh -21.9
O=C(Cc1ccc(NC(=O)C2CCCN(C(=O)CCc3ccccc3)C2)cc1)Nc1cccc(C(=O)N2CCCC2)c1 (stereo not drawn)	Ecoli rRNA inh -15
CC(=O)NC[C@@H]1[C@@H](c2ccc(C3=CCCC3)cc2)[C@@H](CO)N1C(=O)NC(C)C	Cneo AK release 112 (no result: SIRT5 block, S100A4 inh HTS)
CCc1ccc(/C=N/NC(=O)c2cc(-c3cccc([N+](=O)[O-])c3)n[nH]2)cc1	Ecoli rRNA inh -19.2 (no result: C2C12 statin)
C[C@H](CO)N1C[C@H](C)[C@@H](CN(C)C(=O)NC2CCCCC2)Oc2ccc(NC(=O)Nc3ccc(F)cc3)cc2C1=O	none
C[C@@H]1CCCCO[C@H](CN(C)S(C)(=O)=O)[C@H](C)CN([C@@H](C)CO)C(=O)c2cc(NS(=O)(=O)c3ccc(Cl)cc3)ccc2O1	none
COc1cccc([C@@H]2CC=C(C(=O)O)[C@H](c3ccc(C)cc3)N2S(=O)(=O)c2ccc(C)cc2)c1	Ecoli rRNA inh -19
Cc1noc(C)c1CSCC(=O)Nc1cc(Cl)ccc1N1CCCCC1	none
Cn1cc([N+](=O)[O-])c(C(=O)Nc2ccn(C34CC5CC(CC(C5)C3)C4)n2)n1	Ecoli rRNA inh -26 (no result: C2C12 statin, Cneo AK release, PGC1a acetyl inh)
COCC(=O)N1[C@H](C#N)[C@H](c2ccc(C#Cc3ccccc3F)cc2)[C@H]1CO	Cneo AK release 83
CCS(=O)(=O)N1CC2(CN(Cc3ccc(OC)cc3)[C@H](CO)c3c2c2ccc(OC)cc2n3C)C1	none (no result: C2C12 statin, Cneo AK release, PGC1a acetyl inh)
O=C(Cn1nc(-c2ccccc2)ccc1=O)NCC1COCCO1 (stereo not drawn)	none (no result: SIRT5 block, S100A4 inh HTS, Ecoli rRNA inh)
Nc1nc(NCc2ccccc2)nc(NCc2ccccc2)c1[N+](=O)[O-]	none (no result: SIRT5 block, C2C12 statin, S100A4 inh HTS, Ecoli rRNA inh)
COc1cccc(S(=O)(=O)N(C)C[C@H]2OCc3ccccc3-c3c(n(C)c4ccccc34)C(=O)N([C@@H](C)CO)C[C@H]2C)c1	C2C12 statin 69
Nc1nc(SCc2ccc(Cl)c(Cl)c2)n[nH]1	Ecoli rRNA inh -37 (no result: Cneo AK release)
Nc1[nH]n2c(=O)cc(-c3ccccc3)nc2c1N=Nc1ccc(S(N)(=O)=O)cc1	Ecoli rRNA inh -24 (no result: C2C12 statin, Cneo AK release)
Cc1ccc(CNC(=O)c2cc(-c3ccccc3)n(Cc3cc(C)no3)n2)cc1	none
COC(=O)[C@@H](NC(=O)NC(C)CCc1ccccc1)C(C)C (stereo partly drawn)	C2C12 statin 93 (no result: SIRT5 block, S100A4 inh HTS, Ecoli rRNA inh)
O=C(O)CSCC(=O)N(Cc1ccccc1)c1nc(-c2ccccc2)c(-c2ccccc2)s1	SIRT5 block 17 (no result: PGC1a acetyl inh)
Cc1ccc(SCc2cn3c(C)csc3n2)cc1	Ecoli rRNA inh -51
Cc1ccc(NC(=O)CCC(=O)N/N=C/c2ccccc2O)cc1	none
Cc1ccc(S(=O)(=O)Nc2ccc3c(c2)C(=O)N([C@H](C)CO)C[C@@H](C)[C@H](CN(C)Cc2ccc(Cl)c(Cl)c2)OCCCC[C@@H](C)O3)cc1	none (no result: C2C12 statin, Cneo AK release)
O=C(COC(=O)c1n[nH]c2ccccc12)c1cccc(Br)c1	Ecoli rRNA inh -38.2
O=C1CN(S(=O)(=O)Cc2ccccc2)C[C@@H]2[C@H](c3ccc(C#Cc4cccc(F)c4)cc3)[C@H](CO)N12	SIRT5 block 17 (no result: C2C12 statin, Cneo AK release)
CCCC(=O)Nc1ccc2c(c1)OC[C@H](C)N(Cc1ccccn1)C[C@H](C)[C@H](OC)CN(C)C2=O	Cneo AK release 113
Oc1ccc(/C=N/NC(=S)NCc2ccco2)cc1	none (no result: SIRT5 block, S100A4 inh HTS, Cneo AK release, Ecoli rRNA inh)
CC(=O)N(C)C[C@H]1Oc2ncc(C#CCC3CCCC3)cc2C(=O)N([C@@H](C)CO)C[C@H]1C	SIRT5 block 19
COc1ccc(CN(C)C[C@@H]2Oc3ccc(NC(=O)Nc4ccc(OC)cc4)cc3C(=O)N([C@H](C)CO)C[C@@H]2C)cc1	none (no result: PGC1a acetyl inh)
CCOC(=O)c1c(NC(=O)CSc2nnc(C)s2)sc2c1CCCCC2	none (no result: SIRT5 block, C2C12 statin, S100A4 inh HTS, Ecoli rRNA inh)
